Published values gathered from unrelated publications.
Each line is one published result; the experiments were not run side by side.
Cell line: SN12C
Read-out: cell growth or viability

Structure (SMILES) | method | tested at | time | endpoint | result
CC[C@@]1(O)C(=O)OCc2c1cc1n(c2=O)Cc2cc3ccccc3nc2-1 | SRB |  |  | GI50 | 0.02 µM
COc1cccc(Oc2ccccc2NC(=O)CNC(=O)c2cccc3ccccc23)c1 | SRB |  | 48 h | GI50 | 1.45 µM
COc1ccc(C(=O)/C=C/c2cccc(Br)c2)cc1S(N)(=O)=O | SRB | 10 µM |  | inhibition | 179%
S=C([S][Au-][P+](CCCCCC[P+]([Au-][S]C(=S)n1cccn1)(c1ccccc1)c1ccccc1)(c1ccccc1)c1ccccc1)n1cccn1 |  |  |  | GI50 | 1.95 µM
COc1cc(-c2ccc(-c3ccc(C(=N)N)nc3)s2)cc(OC)c1OC |  |  |  | GI50 | 2.05 µM
COc1ccc(C(=O)/C=C/c2ccc(Cl)c(Cl)c2)cc1S(N)(=O)=O | SRB |  | 48 h | GI50 | 1.4 µM
COc1ccc(-c2ccc(-c3ccc(C(=N)N)nc3)s2)cc1Cl |  |  |  | GI50 | 1.79 µM
Cc1cc(C)n(C(=S)[S][Au][PH](CCCCCC[PH]([Au][S]C(=S)n2nc(C)cc2C)(c2ccccc2)c2ccccc2)(c2ccccc2)c2ccccc2)n1 |  |  |  | GI50 | 0.479 µM
